Compound activity: PubChem BioAssay, several laboratories
An excerpt weighted towards active compounds, which were near 2.6% of everything screened.
NR2E3 ag-1 – activates human photoreceptor nuclear receptor NR2E3; GST-NR2E3/biotin-RetCOR TR-FRET, 1536-well; AID 2300; hit rate 0.12% among 320,000; inhibition of corepressor binding, % at 4.78 µM; Q9Y5X4;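 active means percent inhibition above the cutoff of mean plus 3 SD of all tested compounds, set per screening campaign, cut at about 20% in these data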;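 further: 0% = DMSO wells and 100% = biotin wells as full block of FRET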
Target sequence (Q9Y5X4 whole entry, looked up): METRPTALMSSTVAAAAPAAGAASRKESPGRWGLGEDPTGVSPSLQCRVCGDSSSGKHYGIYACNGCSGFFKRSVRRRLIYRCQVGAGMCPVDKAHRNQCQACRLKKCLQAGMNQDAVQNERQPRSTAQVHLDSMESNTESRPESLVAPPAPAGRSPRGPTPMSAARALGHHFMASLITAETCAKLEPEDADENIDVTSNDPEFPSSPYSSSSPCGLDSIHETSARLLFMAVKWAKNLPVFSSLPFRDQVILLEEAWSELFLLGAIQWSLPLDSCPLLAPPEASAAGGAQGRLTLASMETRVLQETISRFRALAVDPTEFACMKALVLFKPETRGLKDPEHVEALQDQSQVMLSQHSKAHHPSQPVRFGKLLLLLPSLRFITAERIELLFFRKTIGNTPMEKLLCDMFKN
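System: GST-tagged NR2E3 plus biotinylated RetCOR corepressor; Amount: 1.35 nM GST-tagged NR2E3 final; Dosing: single nominal compound dose of 4.8 µM; Schedule: 5 h incubation at 4 °C; Technique: TR-FRET with europium anti-GST and streptavidin-D2, 340 nm excitation; Controls: biotin wells as high control, 0.6% DMSO wells as low control.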
rCAG RNA binder – r(CAG) repeat RNA binding | hit rate 1.3% among 370,000 | TO-PRO-1 dye displacement fluorescence | inhibition, % at 3 µM;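 active means inhibition above the plate cutoff, the mean of all test compounds on that plate plus 3 SD, cut at about 35% in these data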;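 further: 0% = DMSO alone and 100% = 100 µM mitoxantrone as full dye displacement; higher means more dye released from RNA so lower well fluorescence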
NR2E3 ag-2 – agonists of human NR2E3 nuclear receptor; Q9Y5X4; CHO-S Gal4-NCOR/VP16-NR2E3 two-hybrid, luciferase; inhibition of corepressor binding, % at 3.98 µM; hit rate 0.35% among 360,000; AID 602229;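 active means inhibition above the mean of all tested compounds plus 3 SD, cut at about 70% in these data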;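 further: 0% = DMSO with NR2E3 transfected cells and 100% = cells lacking NR2E3 construct; higher means lower luciferase signal from less NR2E3 corepressor binding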
PG9 Ab binder – binds the HIV-1 gp120 antibody PG9; TR-FRET gp120-PG9 antibody binding; inhibition, % at 6.7 µM; hit rate 0.43% among 360,000; in the data active means inhibition above about 8.5%
Rev-erbA mod – modulators of human Rev-erb alpha DNA binding | hit rate 0.79% among 370,000 | P20393 | Rev-erbα–FITC-DNA binding, fluorescence polarization, 90 min | AID 1259318 | activity, % at 10 µM;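 active means activity above about 14%, limit read from the data; passing the limit was not always enough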;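 further: 0% = DMSO wells with 35 nM protein and 100% = DMSO wells with 750 nM protein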
NR2E3 ag conf – confirmation of human NR2E3 agonists. hit rate 51% among 2,300. CHO-S mammalian two-hybrid NR2E3-NCOR, luciferase luminescence. inhibition, % at 3.98 µM. shares compounds with NR2E3 ag-2;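 active means average inhibition above a cutoff equal to the mean inhibition of all tested compounds plus one SD, cut at about 70% in these data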;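 further: 0% = DMSO in NR2E3 cells and 100% = DMSO in cells lacking NR2E3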
GAL4-VP16 luc – reduces GAL4-VP16 reporter signal in NR2E3 counterscreen. shares compounds with NR2E3 ag-2. CHO-S GAL4-VP16 luciferase reporter, luminescence. inhibition, % at 3.98 µM. hit rate 29% among 2,300;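 active means mean inhibition above a cutoff equal to the average over all tested compounds plus one standard deviation, cut at about 70% in these data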;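 further: luciferase from a UAS reporter driven by GAL4-VP16 transactivation; 0% = DMSO with VP16-transfected cells and 100% = DMSO with cells lacking VP16; higher means less reporter light so more repression of VP16 activity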
The depositor's hits bear a star.

Results for Cc1ccc(S(=O)(=O)NCc2ccccc2)cc1C(=O)N1CCN(S(=O)(=O)c2ccccc2F)CC1 ?
rCAG RNA binder: 2.3; NR2E3 ag-2: -12.3; PG9 Ab binder: -1.4; Rev-erbA mod: -0.9

What do the screens show for `C[C@@H]1O[C@@H](OC[C@H]2OC(Oc3c(-c4ccc(O)c(O)c4)oc4cc(O)cc(O)c4c3=O)[C@H](O)[C@@H](O)[C@@H]2O)[C@H](O)[C@H](O)[C@H]1O` (stereo not given in full)?
Rev-erbA mod: -0.7

How did Cc1noc(C)c1NC(=O)N(C)C[C@@H]1OCc2cn(nn2)CCCC(=O)N([C@@H](C)CO)C[C@H]1C do in these assays?
rCAG RNA binder: 1.9; PG9 Ab binder: -0.6; Rev-erbA mod: 0.9

Results for Cc1ccc(CCNc2ncnc(Cl)c2N)cc1 ?
rCAG RNA binder: 2.7; NR2E3 ag-2: 78.0*; PG9 Ab binder: 0.5; Rev-erbA mod: 0.0; NR2E3 ag conf: 92.0*; GAL4-VP16 luc: 74.5*

Results for CCOC(=O)c1csc(CCNC(=O)c2ccccc2)n1 ?
rCAG RNA binder: -1.9; NR2E3 ag-2: -1.4; PG9 Ab binder: 1.5; Rev-erbA mod: -2.7

What do the screens show for `COc1ccc(N(C(=O)c2snc(C(N)=O)c2N)C(C(=O)NCc2ccccc2)c2ccc(O)cc2)cc1` (stereo not given)?
rCAG RNA binder: 12.1; NR2E3 ag-2: -13.2; PG9 Ab binder: -1.2; Rev-erbA mod: -4.5

Results for CC(=O)C1=C(C)N(Cc2ccc(Br)cc2)C(=S)NC1c1cccc(Cl)c1 (stereo not given) ?
rCAG RNA binder: 3.1; PG9 Ab binder: -1.1; Rev-erbA mod: -3.5

How did O=S(=O)(O)CC(S)CS (stereo not given) do in these assays?
Rev-erbA mod: 3.6

Results for C[C@H]1CN([C@@H](C)CO)C(=O)CCCn2cc(nn2)CO[C@@H]1CN(C)S(=O)(=O)c1ccccc1F ?
rCAG RNA binder: 0.5; PG9 Ab binder: 1.1; Rev-erbA mod: -1.1

What do the screens show for `CC1(OC(=O)c2cccs2)C(=O)C=C2C=C(c3ccsc3)OC=C2C1=O` (stereo not given)?
NR2E3 ag-1: 1.3

How did O=C(NCCN1CCC(n2c(=O)[nH]c3ccccc32)CC1)c1ccc(Cl)cc1Cl do in these assays?
rCAG RNA binder: -1.6; NR2E3 ag-2: -3.3; PG9 Ab binder: -1.8; Rev-erbA mod: 7.2

What do the screens show for `Cn1nnnc1Sc1ncnc2scc(-c3cccc4ccccc34)c12`?
rCAG RNA binder: 1.4; NR2E3 ag-2: 59.7; PG9 Ab binder: 1.4; Rev-erbA mod: 3.5; NR2E3 ag conf: 58.8; GAL4-VP16 luc: 69.2

How did CC(C)c1cccc(C2=CC(=O)C[C@H](c3ccc4c(c3)OCO4)C2)c1 do in these assays?
NR2E3 ag-1: -0.9; rCAG RNA binder: -0.1; NR2E3 ag-2: -48.4; PG9 Ab binder: -1.3; Rev-erbA mod: 2.9

What do the screens show for `Cc1ccccc1NC(=O)CCS(=O)(=O)c1ccccc1`?
rCAG RNA binder: 3.1; Rev-erbA mod: -5.0

What do the screens show for `CCS(=O)(=O)c1nn2c(N)c(/C=C3/C=CC(=O)C(OC)=C3)c(=O)nc2s1`?
NR2E3 ag-1: -4.2; rCAG RNA binder: 5.2; NR2E3 ag-2: -1.6; PG9 Ab binder: -1.7; Rev-erbA mod: 5.8

Results for O=C(CCc1nnc2n(Cc3ccccc3)c(=O)c3ccccc3n12)NCCN1CCOCC1 ?
NR2E3 ag-1: -1.8; rCAG RNA binder: -1.2; NR2E3 ag-2: 3.4; PG9 Ab binder: -5.4; Rev-erbA mod: -4.6

How did O=C(CSc1nnc(Cn2nnc3ccccc32)o1)N(Cc1ccc(F)cc1)c1ccccc1 do in these assays?
NR2E3 ag-1: -2.6; rCAG RNA binder: -2.5; NR2E3 ag-2: 78.6*; PG9 Ab binder: 2.0; Rev-erbA mod: -1.0; NR2E3 ag conf: 88.4*; GAL4-VP16 luc: 73.7*

How did CC(C)(O/N=C(\C(=O)N[C@@H]1C(=O)N2C(C(=O)O)=C(C[n+]3ccccc3)CSC12)c1csc(N)n1)C(=O)O (stereo not given in full) do in these assays?
Rev-erbA mod: 1.5

How did Cc1cscc1-c1cc2nc(NCCCN(C)C)n(C)c(=O)c2s1 do in these assays?
rCAG RNA binder: 7.1; NR2E3 ag-2: -19.5; PG9 Ab binder: 0.5; Rev-erbA mod: -1.0

What do the screens show for `CNc1nc(NCc2ccc(C)cc2C)c2sccc2n1`?
rCAG RNA binder: 3.3; NR2E3 ag-2: 50.2; PG9 Ab binder: -0.1; Rev-erbA mod: -10.2; NR2E3 ag conf: 27.7; GAL4-VP16 luc: 28.4

What do the screens show for `O=C(Cc1ccc(S(=O)(=O)N2CCCC2)s1)N1CCN(c2ccccc2)CC1`?
NR2E3 ag-1: 1.8; rCAG RNA binder: -1.7; NR2E3 ag-2: 3.4; PG9 Ab binder: -2.3; Rev-erbA mod: -2.4

How did COc1ccc(-c2ocnc2C(=O)NCc2nn(-c3ccccc3)nc2C)cc1 do in these assays?
NR2E3 ag-1: 1.6; rCAG RNA binder: -1.0; NR2E3 ag-2: 56.3; PG9 Ab binder: 1.6; Rev-erbA mod: 3.4; NR2E3 ag conf: 87.4*; GAL4-VP16 luc: 72.3*

How did Cc1ccc(OCC(=O)N2N=C(C(F)(F)F)CC2(O)C(C)(C)C)cc1C (stereo not given) do in these assays?
NR2E3 ag-1: 3.1; rCAG RNA binder: -4.6; NR2E3 ag-2: 51.2; PG9 Ab binder: 0.5; Rev-erbA mod: 0.0; NR2E3 ag conf: 58.9; GAL4-VP16 luc: 47.0

How did CC(C)C[C@H]1COc2ccc(Cl)cc2S(=O)(=O)N1C[C@H](NC(=O)OC(C)(C)C)C(C)C do in these assays?
rCAG RNA binder: 2.9; PG9 Ab binder: 4.5; Rev-erbA mod: -4.6

How did Cc1occc1C(=O)Nc1nnc(C(F)(F)F)s1 do in these assays?
NR2E3 ag-1: 4.9; rCAG RNA binder: 1.6; NR2E3 ag-2: -31.3; PG9 Ab binder: 5.7; Rev-erbA mod: -3.1

How did CC1CCC2C(=O)N(c3ccc(Cc4ccncc4)cc3)C(=O)C2C1 (stereo not given) do in these assays?
NR2E3 ag-1: -2.1; rCAG RNA binder: -6.7; NR2E3 ag-2: 48.8; PG9 Ab binder: 0.7; Rev-erbA mod: -5.0; NR2E3 ag conf: 76.6*; GAL4-VP16 luc: 63.8

How did O=Nc1ccc(O)c2ncccc12 do in these assays?
NR2E3 ag-1: -5.2; rCAG RNA binder: -1.6; NR2E3 ag-2: 55.5; PG9 Ab binder: -3.8; Rev-erbA mod: -3.1; NR2E3 ag conf: 58.0; GAL4-VP16 luc: 21.0

What do the screens show for `NC(=S)NN=Cc1nccc2ccccc12`?
rCAG RNA binder: 4.8; NR2E3 ag-2: 74.9*; PG9 Ab binder: -1.4; Rev-erbA mod: 4.0; NR2E3 ag conf: 15.2; GAL4-VP16 luc: -16.7

What do the screens show for `CN(CCc1ccccc1)C(=O)c1cccc(NC(=O)Cc2cccc(NC(=O)C3CCN(C(=O)C4CCC4)CC3)c2)c1`?
rCAG RNA binder: 4.6; NR2E3 ag-2: -11.4; PG9 Ab binder: -1.2; Rev-erbA mod: 10.3
